Test [1] is filed under the species Homo sapiens. The experiment in a line: Percent inhibition on the synthesis of thromboxane B2 at a dose of 333 uM. The test is classed as functional. Summed up: (§1)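 Arachidonic acid metabolism was measured in a lysed platelet preparation. Thromboxane synthesis (as TxB2) and PGE2 production were determined at each listed test concentration.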
For test [2], the species on record is Homo sapiens. The experiment in a line: (§2) Percent inhibition on the synthesis of thromboxane B2 at a dose of 100 uM. The test is classed as functional. Summed up:
as §1

For test [3], the species on record is Homo sapiens. The test can be described thus: Percentage stimulation on the synthesis of PGE-2 was at a dose of 333 uM. The test is classed as functional. Summed up: as §1
Test [4] has as its target T1, Thromboxane A2 receptor (Homo sapiens, UniProt P21731).
T1 sequence (P21731 whole entry): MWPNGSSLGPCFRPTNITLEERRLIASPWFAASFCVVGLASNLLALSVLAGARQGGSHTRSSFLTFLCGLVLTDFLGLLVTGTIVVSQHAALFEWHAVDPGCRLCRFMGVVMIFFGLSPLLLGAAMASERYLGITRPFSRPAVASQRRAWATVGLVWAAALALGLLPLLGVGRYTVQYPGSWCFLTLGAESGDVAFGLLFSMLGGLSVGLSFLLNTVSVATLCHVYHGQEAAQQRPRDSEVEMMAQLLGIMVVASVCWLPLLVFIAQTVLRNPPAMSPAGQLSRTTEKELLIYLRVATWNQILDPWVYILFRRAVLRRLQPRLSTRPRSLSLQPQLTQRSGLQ
The experiment in a line: Compound was evaluated for inhibition of specific binding of HSQ (5,6-di-3H-SQ 29,548) in washed platelets. More on the design: species or system Cavia porcellus.

The species entered for test [5] is Homo sapiens. The experiment in a line: Percentage stimulation on the synthesis of PGE-2 was at a dose of 33 uM. The test is classed as functional. The essentials:
as §1

For test [6], the species on record is Homo sapiens. The experiment in a line: (§3) Percentage stimulation on the synthesis of PGE-2 was at a dose of 100 uM. The test is classed as functional. Summed up:
as §1

The species entered for test [7] is Cavia porcellus. The test can be described thus: Duration of action of compound for Inhibition of arachidonic acid-induced response in guinea pigs. The test is classed as functional.
Test [8] is filed under the species Cavia porcellus. The test can be described thus: In vitro evaluation for antagonist activity against the contraction-induced by histamine (1 ug/mL). The test is classed as functional. Particulars: read-out: I50. The essentials:
(§4)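 Guinea pig trachea spirals were contracted by either 9,11-azo-PGH2 (a stable PGH2/TxA2 mimetic) or histamine, and compounds were tested for blockade of these contractions.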

The species entered for test [9] is Homo sapiens. The experiment in a line: In vitro evaluation for arachidonic acid induced platelet aggregation of human platelet-rich plasma. The test is classed as functional. Particulars: read-out: I50. The essentials:
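Human platelet-rich plasma was aggregated with arachidonic acid (800 μM). An ADP (20 μM)-induced aggregation run served as a counter-screen.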

The species named for test [10] is Homo sapiens. The test can be described thus: (§5) Percent inhibition on the synthesis of thromboxane B2 at a dose of 1000 uM. The test is classed as functional. The essentials: as §1
The species entered for test [11] is Homo sapiens. The test can be described thus: (§6) Percentage stimulation on the synthesis of PGE-2 at a dose of 10 uM. The test is classed as functional. Summed up:
as §1

Test [12] is filed under the species Cavia porcellus. The test can be described thus: In vitro evaluation for antagonist activity against the contraction-induced by 9,11-azo-PGH2 (0.1 ug/mL). The test is classed as functional. Particulars: read-out: I50. Summed up:
as §4

The subject of test [13] is Cavia porcellus. The test can be described thus: Inhibition of arachidonic acid-induced response in guinea pigs by 1 mg/kg of intravenously administered compound. The test is classed as functional. More on the design: scale not given: the % may be the effect or the level left. The note with it: route intravenous. Summed up: (§7)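 Anesthetized guinea pigs were challenged with arachidonic acid, and lung mechanics (lung resistance, dynamic compliance) and mean arterial blood pressure were recorded. Compounds were given as a 1.0 mg/kg rapid iv infusion, with n = 5 versus vehicle. Inhibition above 100% denotes reversal of the blood-pressure response.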

For test [14], the species on record is Rattus norvegicus. The test can be described thus: Concentration required to elicit 50% of the maximal contraction of rat stomach strip. The test is classed as functional. Summed up: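 Rat stomach strip contraction was measured as the concentration giving 50% of the maximal contraction produced by 3×10^-7 M serotonin.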
For test [15], the species on record is Homo sapiens. The test can be described thus: (§8) Percentage stimulation on the synthesis of PGE-2 was at a dose of 1000 uM. The test is classed as functional. Summed up:
as §1

The target in test [16] is T1, Thromboxane A2 receptor. The experiment in a line: Inhibition of specific binding of HSQ(5,6-di-3H-SQ 29,548) in washed platelets. More on the design: species or system Cavia porcellus.
Test [17] is filed under the species Homo sapiens. The experiment in a line: Percent inhibition on the synthesis of thromboxane B2 at a dose of 10 uM. The test is classed as functional. The essentials: as §1
Test [18] is filed under the species Homo sapiens. Described as §2. The test is classed as functional. The essentials:
as §1
This is another data set of the same source.

The species named for test [19] is Homo sapiens. Described as §3. The test is classed as functional. The essentials: as §1
The source holds these as a separate data set.

The species entered for test [20] is Homo sapiens. The description is as §5. The test is classed as functional. The essentials: as §1
This is another data set of the same source.

For test [21], the species on record is Homo sapiens. The description is as §6. The test is classed as functional. The essentials:
as §1
The source holds these as a separate data set.

Test [22] is filed under the species Homo sapiens. The description is as §8. The test is classed as functional. Summed up:
as §1
This is another data set of the same source.

The species entered for test [23] is Rattus norvegicus. The test can be described thus: maximal contraction of rat stomach strip by 3 x 10e -7M serotonin. The test is classed as functional.
Test [24] has as its system Cavia porcellus. The test can be described thus: Change in mean arterial blood pressure in guinea pigs by 1 mg/kg of intravenously administered compound. The note with it: route intravenous. The test is classed as functional, Artery. The essentials: as §7
The species entered for test [25] is Homo sapiens. The test can be described thus: Percentage stimulation on the synthesis of PGE-2 at a dose of 333 uM. The test is classed as functional. The essentials:
as §1

The species entered for test [26] is Homo sapiens. The test can be described thus: Percentage stimulation on the synthesis of PGE-2 at a dose of 33 uM. The test is classed as functional. Summed up:
as §1

Test [27] deals with Cavia porcellus. The test can be described thus: Change in mean arterial blood pressure(MABP) in guinea pigs by 1 mg/kg of intravenously administered compound. The test is classed as functional, Artery. Particulars: route intravenous, 1 mg/kg. Summed up:
as §7

For test [28], the species on record is Homo sapiens. The test can be described thus: Percentage stimulation on the synthesis of PGE-2 at a dose of 100 uM. The test is classed as functional. The essentials: as §1
The species entered for test [29] is Homo sapiens. The experiment in a line: Percentage stimulation on the synthesis of PGE-2 at a dose of 1000 uM. The test is classed as functional. Summed up:
as §1

The species named for test [30] is Cavia porcellus. The experiment in a line: Duration of action of compound for inhibition of arachidonic acid-induced response in guinea pigs. The test is classed as functional.

Several values for one entry are separate records, joined by “and”; a condition that tells them apart may be missing. Equal values may be shown once.

One may read the Inhibition as the change of the read-out against control, counted positive when it falls. In general, Kd refers to a measure of binding affinity in units of concentration. Regarding `CC/C=C\CCSCC1C2CCC(O2)C1C/C=C\CCCC(=O)O` (stereo not given), the Inhibition in the test filed under Homo sapiens [1] came out at 56.9%; in the test filed under Homo sapiens [2], 24.4%; in the test listed under Homo sapiens [10] it was 91.2%. Besides, the Stimulation came out at 1340% in the test listed under Homo sapiens [3]; 420% in the test listed under Homo sapiens [5]; 900% in the test filed under Homo sapiens [6]; 210% in the test filed under Homo sapiens [11]; 1920% in the test listed under Homo sapiens [15]. On Thromboxane A2 receptor [4], the affinity, expressed as Kd, was 0.4 nM. The same compound displayed a Duration in the test filed under Cavia porcellus [7] of more than 60 min. The values for the IC50 in the test filed under Cavia porcellus [8], in the test filed under Homo sapiens [9] and in the test listed under Cavia porcellus [12] were more than 100 µM, 200 nM and 380 nM, respectively. Also, the Activity in the test with Cavia porcellus [13] was 245% and 97%. For the same compound, in the test filed under Rattus norvegicus [14], the A50 is 0.2 µM.

Compound `O=C(O)CCC/C=C\CC1C2CCC(O2)C1CSCCCc1ccccc1` (stereo not given) had an A50 in the test filed under Rattus norvegicus [14] of 0.2 µM.

With `O=C(O)CCC/C=C\CC1C2CCC(O2)C1CSCCc1ccccc1` (stereo not given), the A50 in the test filed under Rattus norvegicus [14] was 23 µM.

As for `C=CCCSCC1C2CCC(O2)C1C/C=C\CCCC(=O)O` (stereo not given), the Kd on Thromboxane A2 receptor [16] was determined as 49 nM. The IC50 in the test listed under Homo sapiens [9] was 200 nM. In the test listed under Rattus norvegicus [14], this compound displayed an A50 of 32 µM.

`O=C(O)CCCC=CCC1C2CCC(O2)C1CSC/C=C/c1ccccc1` (stereo not given) showed an A50 in the test filed under Rattus norvegicus [14] of 0.7 µM.

As a reminder, the inhibition is how much of the control response was suppressed. Consider `CCCCCSCCC1C2CCC(O2)C1C/C=C\CCCC(=O)O` (stereo not given), for which the inhibition in the test listed under Homo sapiens [17] was found to be 33%; in the test listed under Homo sapiens [18], 80%; in the test filed under Homo sapiens [20], 90%. The values for the Stimulation in the test listed under Homo sapiens [19], in the test listed under Homo sapiens [21] and in the test filed under Homo sapiens [22] were -45%, 13% and -75%, respectively.

`CCCCCCSC[C@H]1C2CCC(O2)[C@H]1C/C=C\CCCC(=O)O` (stereo not given in full) had an A50 in the test filed under Rattus norvegicus [14] of 39 µM.

On to `CCSCC1C2CCC(O2)C1C/C=C\CCCC(=O)O` (stereo not given), for which, in the test listed under Rattus norvegicus [23], the Contraction is given as 13%.

On to `CCC/C=C\CSCC1C2CCC(O2)C1C/C=C\CCCC(=O)O` (stereo not given), for which the Duration in the test filed under Cavia porcellus [7] is less than 60 min. The IC50 in the test listed under Cavia porcellus [8] is more than 100 µM; in the test filed under Cavia porcellus [12], 1600 nM. For the same compound, the “Activity MABP” value with Cavia porcellus [24] was 98% and 194%. Further, the A50 in the test filed under Rattus norvegicus [14] came out at 4.3 µM.

On to `CCC/C=C(\C)CSCC1C2CCC(O2)C1CC=CCCCC(=O)O` (stereo not given), for which the IC50 is more than 100 µM in the test filed under Cavia porcellus [8] and 1600 nM in the test listed under Cavia porcellus [12]. Further, the A50 in the test listed under Rattus norvegicus [14] amounted to 46 µM.

Regarding `C=CCSCC1C2CCC(O2)C1C/C=C\CCCC(=O)O` (stereo not given), the figures for the Inhibition in the test filed under Homo sapiens [1], in the test listed under Homo sapiens [2] and in the test listed under Homo sapiens [10] were 51.8%, 22.1% and 61.5%, respectively. The Stimulation in the test filed under Homo sapiens [25] is 1650%; in the test listed under Homo sapiens [26], 380%; in the test filed under Homo sapiens [28] it was 860%; in the test listed under Homo sapiens [29] it was 1820%; in the test listed under Homo sapiens [11], 220%. Besides, the Kd on Thromboxane A2 receptor [16] turned out to be 76 nM. Besides, the Contraction in the test listed under Rattus norvegicus [23] is 26%. The Agonist activity in the test on Cavia porcellus [27] is 115% and 165%. Also, the IC50 in the test filed under Cavia porcellus [8] is more than 100 µM; in the test listed under Homo sapiens [9] it was 500 nM; in the test listed under Cavia porcellus [12] it was 3800 nM. This compound displayed a Duration in the test listed under Cavia porcellus [30] of more than 60 min. Further, the Activity in the test on Cavia porcellus [13] was 273% and 98%.

`CCCCCC(C)SCC1C2CCC(O2)C1C/C=C\CCCC(=O)O` (stereo not given) yielded a Duration in the test filed under Cavia porcellus [30] of 0 min.

Take `O=C(O)CCC/C=C\CC1C2CCC(O2)C1CSCCOc1ccccc1` (stereo not given): the A50 in the test listed under Rattus norvegicus [14] is 0.1 µM.
